Bioassay records deposited in PubChem BioAssay by several laboratories.
Shown are actives, neighbours in structure and some others; about 1.9% of the full set was active somewhere.
Rad51 HR inh: blocks human Rad51 in homologous recombination. hRad51 DNA strand exchange, fluorescence dequenching. inhibition, % at 10 µM. 0.085% of 200,000 active;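 active = inhibition above 40% at the single screening dose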;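 also: 0% = DMSO control wells and 100% = blanks with heterologous ssDNA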
Target sequence (Q06609 whole entry, looked up): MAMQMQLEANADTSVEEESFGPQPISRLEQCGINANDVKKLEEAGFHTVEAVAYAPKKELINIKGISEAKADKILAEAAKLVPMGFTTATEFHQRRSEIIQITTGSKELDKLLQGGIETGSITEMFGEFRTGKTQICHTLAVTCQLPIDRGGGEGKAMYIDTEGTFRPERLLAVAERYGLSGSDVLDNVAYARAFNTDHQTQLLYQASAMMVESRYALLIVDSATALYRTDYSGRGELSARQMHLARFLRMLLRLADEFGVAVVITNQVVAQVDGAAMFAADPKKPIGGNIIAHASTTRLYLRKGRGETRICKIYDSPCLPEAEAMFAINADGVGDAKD
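Read-out basis: percent inhibition relative to plate controls and blanks / Assay system: human Rad51 nucleoprotein filaments preassembled on unlabelled ssDNA / Timing: filaments 15 min 37 °C, then compound 30 min / Control set: per-plate controls and blanks / Technique: fluorescence dequenching at 485/520 nm / Compound: 10 µM final, single point / Also added: Fluorescein- and BHQ1-tagged 47-mer duplex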
H9c2 TAG inh: triacylglycerol accumulation inhibition; 0.66% of 230,000 active; AID 651582; inhibition, % at 12.5 µM; H9c2 cells, Nile Red lipid (TAG) fluorescence; cells loaded with 200 µM oleic acid;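 active = pattern-corrected inhibition of lipid staining of at least 50% with the nuclear-stain viability signal not falling by more than 50%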;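 also: 0% = DMSO wells and 100% = triacsin C control wells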
GAA850 FXN act: activators of GAA850 frataxin (FXN) promoter; HEK293 lucGAA850 FXN promoter luciferase reporter, 24 h; percent of 10 µM SAHA response; activation, % at 6 µM; 0.56% of 360,000 active;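 active = activation above the average of all compounds screened plus 3 SD, cutoff fixed separately per campaign, cut at about 7.5% in these data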;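 also: 0% = DMSO wells and 100% = 10 µM SAHA wells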
ABHD5 PLIN5 PPI: inhibitors of human ABHD5-perilipin-5 interaction; inhibition, % at 4 µM; Split G. princeps luciferase complementation, luminescence, 4 h; 0.78% of 360,000 active;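 active = inhibition above the mean inhibition across every tested compound plus 3 SD, cut at about 22% in these data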;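 also: 0% = DMSO only wells and the 100% control is not disclosed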
Hsp70 act: Hsp70 transcriptional activation, primary screen; HeLa Hsp70 promoter luciferase reporter, luminescence; scaled: vehicle 0, proteasome-inhibitor control 100%; activation, % at 10 µM; 0.04% of 200,000 active; AID 1203;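 active = activation above the mean across all tested compounds plus 3 SD, cutoff set per campaign, cut at about 5.5% in these data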;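 also: 100% = MG132 at 30 µM as the positive control and 0% = DMSO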
HIF activator: HIF pathway transcriptional activation | U2OS HRE-luciferase reporter, luminescence; normalized: DMSO 0%, desferrioxamine 100% | activation, % at 7.5 µM (by protocol) | 0.32% of 300,000 active;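 active = mean activation of at least 10% of the iron chelator positive control signal, with at least half of replicates also reaching 10%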
GAA30 counter: GAA30 FXN promoter activation counter-screen. AID 588350. HEK293 lucGAA30 FXN promoter luciferase, 24 h; DMSO = 0%, 5 µM ipriflavone = 100%. activation, % at 6 µM. 66% of 1,900 active. shares compounds with GAA850 FXN act;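 active = mean activation above the mean of solvent-only control wells plus 3 SD, cut at about 22% in these data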;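 also: counterscreen of GAA850 promoter hits where activity marks nonselective or luminescence artifacts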
GAA850 confirm: GAA850 FXN promoter activation confirmation; shares compounds with GAA850 FXN act; HEK293 lucGAA850 FXN promoter luciferase reporter, 24 h; 100% = activation by SAHA; activation, % at 6 µM; 86% of 1,900 active; AID 588351;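 active = mean activation above a set limit taken from the primary screen, cut at about 8% in these data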;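 also: 0% = DMSO wells and 100% = 10 µM SAHA wells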
The depositor's hits bear a star; · = not tested or not shown; ! = a repeat was not active.

SMILES	Rad51 HR inh	H9c2 TAG inh	GAA850 FXN act	ABHD5 PLIN5 PPI	Hsp70 act	HIF activator	GAA30 counter	GAA850 confirm
Cc1cccc(/C=N/NC(=O)c2cccc(Cl)c2)n1	·	·	7.6*	7.9	·	2.0	-65.6	-16.1
O=[N+]([O-])c1cccc(-c2cc3ccccc3[nH]2)c1	·	·	0.8	-9.9	·	1.5	·	·
CCOC(=O)c1c(NC(C)=O)sc2c(OCCN(CC)CC)c(Br)ccc12	17.4	10.1	1.7	6.5	-0.1	-7.1	·	·
COc1cc(/C=C/C(=O)Nc2ccc(OC)c(S(=O)(=O)N3CCOCC3)c2)ccc1OC(F)F	·	13.7	-2.7	-5.7	·	·	·	·
Cc1cccc(/C=N/NC(=O)c2cccc(NC(=O)c3ccccc3)c2)n1	·	·	1.2	-3.2	·	0.6	·	·
Cc1ccc2nc(N(CCCN(C)C)C(=O)CS(=O)(=O)c3ccccc3)sc2c1	·	4.6	-1.2	-3.1	·	-2.4	·	·
COc1ccccc1CNC(=O)c1nn(C)c2c1CS(=O)(=O)c1ccccc1-2	·	·	-1.9	-1.2	·	-0.4	·	·
COc1ccc(C(=O)OCC(=O)NCC2CCCO2)c(F)c1 (stereo unspecified)	·	-15.6	-0.1	-10.0	·	·	·	·
CCN(CC)S(=O)(=O)c1ccc(N/N=C/c2cc(OC)c(OC)cc2OC)nc1	-1.7	·	-0.1	3.7	-0.1	0.1	·	·
CSc1ncnc2c1ncn2CCCN[C@H](C)c1cccc2ccccc12	·	11.9	9.6*	-8.6	·	·	19.0	9.8*
CC[C@H](C)Cc1cn([C@@H](CCCN=C(NC(=O)OC(C)(C)C)NC(=O)OC(C)(C)C)C(=O)NCCCCCCCCCCC(=O)N2CCN(C(=O)OC(C)(C)C)CC2)nn1	·	14.6	-1.4	15.3	·	-3.9	·	·
O=c1[nH]c2ccccc2nc1/C=C/c1ccc(O)cc1	-21.8	-2.6	7.6*	2.0	-0.2	1.6	121.1*	35.2*
COc1cc(OC)c(OC)cc1CNCCSc1nnnn1C	1.3	-8.2	-2.2	0.6	0.1	-0.5	·	·
CCCCn1c(/C=N/Nc2nc3ccccc3[nH]2)nc2ccccc21	-1.4	·	12.3*	-2.3	-0.1	69.2*	-91.5	-29.9
O=C(NCCCn1ccnc1)c1cccc(Br)c1	·	·	2.4	4.5	·	0.6	·	·
O=C1C(=Cc2ccc(Cl)cc2)CCc2ccccc21	·	·	·	10.0	·	·	·	·
Cn1cncc1C#Cc1ccc2c(=O)c3ccccc3oc2c1	·	-8.7	7.9*	7.1	·	·	67.5*	39.9*
C=CCN(C(=O)c1oc2c(Cl)cc(C)cc2c1C)C1CCS(=O)(=O)C1 (stereo unspecified)	·	·	8.1*	0.9	·	3.2	102.3*	40.4*
COc1ccc(S(=O)(=O)NC(=O)C2(C)CCN2C(=O)COc2ccc(Cl)cc2)cc1OC (stereo unspecified)	·	6.8	-1.7	2.1	·	·	·	·
COc1ccc(C(=O)NC(CC(C)C)C(=O)O)cc1OC (stereo unspecified)	4.8	·	-1.3	-2.4	-0.2	-0.3	·	·
CC(Sc1nc2cc([N+](=O)[O-])ccc2n1-c1ccc(F)cc1)C(=O)NCc1ccc2c(c1)OCO2 (stereo unspecified)	7.3	·	6.7	10.7	-0.4	-1.3	·	·
C=CCCC(=O)N(C)CCO	·	·	0.3	5.2	·	0.1	·	·
CNc1nc(Nc2ccc(Br)cc2)nc(N)c1[N+](=O)[O-]	5.5	·	9.1*	-0.2	0.1	1.7	91.1*	41.6*
Cc1cccc(C)c1NC(=O)CCCN1C(=O)C(c2ccccc2)Oc2cccnc21 (stereo unspecified)	·	·	-1.3	-8.7	·	-0.6	·	·
CC(=O)Nc1ccc2c(c1)Cc1c-2cc(Br)c(N)c1Br	·	-0.9	7.6*	3.3	·	·	62.9*	28.5*
SMILES	Rad51 HR inh	H9c2 TAG inh	GAA850 FXN act	ABHD5 PLIN5 PPI	Hsp70 act	HIF activator	GAA30 counter	GAA850 confirm
CN(C)c1ccc(N=Nc2ccccc2C(=O)OCC(=O)Nc2ccccc2C(F)(F)F)cc1	7.6	·	7.6*	6.6	-0.2	-0.1	72.6*	23.3*
Cc1cc(NC(=O)C(C)SCC(=O)Nc2cc(C(F)(F)F)ccc2N2CCOCC2)no1 (stereo unspecified)	·	1.7	8.8*	0.2	·	1.3	26.2*	12.8*
COc1ccc(N2C(=O)C3CCCN3C2c2cccc(Br)c2)cc1 (stereo unspecified)	-14.0	16.5	12.1*	-3.9	-0.1	0.3	18.7	8.8*
COc1ccccc1NC(=O)CC1C(=O)NCCN1C(=O)Nc1ccccc1 (stereo unspecified)	-6.1	·	8.0*	-4.9	0.0	-0.1	18.1	8.0*
CC(C)c1ccc(N(C(=O)c2csnn2)C(C(=O)NC(C)(C)C)c2ccncc2)cc1 (stereo unspecified)	-1.7	·	13.8*	-2.5	0.1	·	114.8*	32.4*
N#CCc1c(C#N)c(N)nc(N2CCN(S(=O)(=O)c3ccccc3)CC2)c1C#N	-2.5	·	2.7	9.6	-0.2	0.2	·	·
CCn1c(SCc2ccccc2Cl)nc2nc3c(cc2c1=O)CCCC3	9.7	·	7.8*	0.2	-0.2	1.6	10.2	12.3*
Clc1nc2sccn2c1/C=N/n1cnc2ccccc21	-1.3	·	9.1*	4.2	-0.3	1.7	82.1*	32.1*
O=C(/C=N\O)NCCCNCc1ccccc1	4.4	·	20.9*	3.4	-0.5	·	26.1*	9.0*
CCOc1c(Cl)cc(C(=O)NCCN2CCCCC2)cc1Cl	-7.8	·	12.6*	8.7	-0.5	0.1	8.8	5.6
O=[N+]([O-])c1ccc(CSc2ccc(S(=O)(=O)N3CCCCC3)cn2)cc1	·	-22.2	-0.5	-8.1	·	·	·	·
O=C(c1ccccc1)c1cc2cc(Cl)ccc2[nH]1	·	·	8.3*	0.2	·	2.6	86.8*	35.4*
Cc1ccc(C)c(-c2ccc(=O)n(Cc3cccc(Br)c3)n2)c1	·	·	8.3*	-1.8	·	0.9	11.3	6.5
CCSc1ncc(Cl)c(C(=O)Nc2ccc(S(=O)(=O)Nc3ncccn3)cc2)n1	·	·	-0.3	0.9	·	-0.3	·	·
COCc1cc(C)nc2sc(C(=O)Nc3cccc(OC)c3)c(N)c12	·	·	7.7*	3.4	·	5.0	114.7*	38.0*
CC1S/C(=N/N=C2CCC(C(C)(C)C)CC2)NC1=O (stereo unspecified)	-1.0	·	14.1*	-7.2	-0.2	-0.3	27.9*	7.6*
